Each structure is given as a SMILES string.

As a reminder, the IC50 is the point on the concentration scale where inhibition reaches its midpoint. One may read the inhibition as the share of the control response that was lost under treatment.

Experiment [1] has as its target 11-beta-hydroxysteroid dehydrogenase 1 (Mus musculus, UniProt P50172). Nature of the experiment: Inhibition of mouse 11beta-HSD1 expressed in HEK293 cell microsomes assessed as inhibition of [3H]cortisone conversion to [3H]cortisol by scintillation proximity assay. Further details: species or system Microsome. The method in brief: (§1)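 Enzyme source: microsomal fraction from HEK-293 cells stably transfected with 11β-HSD1 (human or mouse), incubated with NADPH and [3H]cortisone. The [3H]cortisol product is captured by a monoclonal antibody on protein A-coated SPA beads. IC50 is averaged over at least two independent experiments, at least duplicate per concentration.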

The target of experiment [2] is T1, 11-beta-hydroxysteroid dehydrogenase type 2 (Homo sapiens, UniProt P80365).
T1 sequence (P80365 whole entry): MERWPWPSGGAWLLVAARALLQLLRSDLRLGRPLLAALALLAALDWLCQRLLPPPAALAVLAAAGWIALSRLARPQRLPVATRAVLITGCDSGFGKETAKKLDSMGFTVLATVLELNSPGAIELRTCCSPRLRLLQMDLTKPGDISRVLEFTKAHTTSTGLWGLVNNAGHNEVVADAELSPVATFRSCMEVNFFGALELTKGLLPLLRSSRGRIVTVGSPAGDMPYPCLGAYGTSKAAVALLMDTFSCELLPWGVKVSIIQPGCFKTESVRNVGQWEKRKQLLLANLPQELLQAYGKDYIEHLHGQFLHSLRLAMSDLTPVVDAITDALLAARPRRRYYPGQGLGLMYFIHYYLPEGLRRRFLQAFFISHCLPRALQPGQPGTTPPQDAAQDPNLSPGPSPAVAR
Nature of the experiment: Inhibition of human 11beta-HSD2.

The next experiment is filed under the species Homo sapiens. Nature of the experiment: selectivity ratio of IC50 for human 11beta-HSD2 to IC50 for human 11beta-HSD1. The method in brief:
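Ratio of 11β-HSD2 IC50 to 11β-HSD1 IC50 for the same species (mouse or human). Both IC50s come from microsome-based scintillation proximity assays, averaged over at least two independent experiments with at least duplicate wells per concentration. Only compounds exceeding 50% inhibition in the primary screen were evaluated.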

In experiment [3] the target is 11-beta-hydroxysteroid dehydrogenase 1 (Mus musculus) (UniProt P50172). The experiment in a line: Inhibition of mouse 11beta-HSD1 expressed in HEK293 cell microsomes assessed as inhibition of [3H]cortisone conversion to [3H]cortisol at 1 uM by scintillation proximity assay. Particulars: Microsome. The method in brief:
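Primary single-concentration screen in the SPA. Mouse 11β-HSD1 HEK-293 stable-transfectant microsomes are incubated with NADPH and [3H]cortisone, and [3H]cortisol is captured by antibody-coupled protein A SPA beads. Inhibitory ratio is the average of two determinations, with deviation from the average of 10% of the average value.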
(In a scintillation proximity assay essentially only radioactivity close to the scintillant gives light.)

Experiment [4] has as its target 11-beta-hydroxysteroid dehydrogenase 1 (Homo sapiens, UniProt P28845). Nature of the experiment: Inhibition of human 11beta-HSD1 expressed in HEK293 cell microsomes assessed as inhibition of [3H]cortisone conversion to [3H]cortisol by scintillation proximity assay. Further details: species or system Microsome. The method in brief:
as §1

Sequence of 11-beta-hydroxysteroid dehydrogenase 1 (Homo sapiens, UniProt P28845) (P28845 whole entry): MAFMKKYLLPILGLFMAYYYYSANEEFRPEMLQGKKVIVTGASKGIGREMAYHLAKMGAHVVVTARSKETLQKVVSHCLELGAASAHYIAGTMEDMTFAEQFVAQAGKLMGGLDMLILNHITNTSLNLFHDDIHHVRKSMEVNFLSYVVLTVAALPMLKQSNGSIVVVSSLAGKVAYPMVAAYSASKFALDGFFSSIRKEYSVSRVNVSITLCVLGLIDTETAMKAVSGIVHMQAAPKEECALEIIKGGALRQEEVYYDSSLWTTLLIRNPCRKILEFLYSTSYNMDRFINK
Sequence of 11-beta-hydroxysteroid dehydrogenase 1 (Mus musculus, UniProt P50172) (P50172 whole entry): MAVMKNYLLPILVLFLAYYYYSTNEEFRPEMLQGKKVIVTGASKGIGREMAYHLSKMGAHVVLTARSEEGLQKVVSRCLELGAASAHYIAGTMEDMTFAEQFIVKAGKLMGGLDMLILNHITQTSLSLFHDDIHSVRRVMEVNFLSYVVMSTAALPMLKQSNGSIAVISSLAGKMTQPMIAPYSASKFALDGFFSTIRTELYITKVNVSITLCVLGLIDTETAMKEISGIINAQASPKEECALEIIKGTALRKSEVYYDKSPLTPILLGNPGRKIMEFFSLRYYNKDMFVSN
Sequence of 11-beta-hydroxysteroid dehydrogenase 1 (Mus musculus) (P50172 whole entry, looked up): as the sequence (P50172 whole entry) above

As for `C=C1[C@H]2C[C@H](O)[C@H]3[C@]4(C)CCC[C@@](C)(NC(=O)NC56CC7CC(CC(C7)C5)C6)[C@H]4CC[C@]3(C2)[C@@H]1O`, the IC50 in experiment [1] is over 1 µM; in experiment [2], 0.7 µM; in experiment [4] it was 0.404 µM. For the same molecule, the Ratio IC50 in the experiment filed under Homo sapiens turned out to be 1.7. In addition, in experiment [3], the inhibition was 20.8%.

Take `C=C1[C@H]2C[C@H](O)[C@H]3[C@]4(C)CCC[C@@](C)(CO)[C@H]4CC[C@]3(C2)[C@@H]1O`: the inhibition in experiment [3] came to 27.3%.

As for `C=C1[C@H]2C[C@H](OC(=O)N3CCOCC3)[C@H]3[C@]4(C)CCC[C@@](C)(C(=O)O)[C@H]4CC[C@]3(C2)[C@@H]1O`, the inhibition in experiment [3] is 35.2%.

Take `C=C1C[C@@]23CC[C@H]4[C@@](C)(CCC[C@@]4(C)NC(=O)Nc4nccs4)[C@@H]2CC[C@H]1C3`: in experiment [3], the inhibition was found to be 18.2%.

Turning to `C=C1[C@H]2CC[C@H]3[C@]4(C)CCC[C@@](C)(C(=O)O)[C@H]4CC[C@]3(C2)[C@@H]1F`, the inhibition in experiment [3] stood at 56%.

For `C=C1[C@H]2C[C@H](O)[C@H]3[C@]4(C)CCC[C@@](C)(NC(=O)NC)[C@H]4CC[C@]3(C2)[C@@H]1O`, the inhibition in experiment [3] was determined as 19.4%.

Turning to `C[C@@]12CCC[C@@](C)(C(=O)O)[C@H]1CC[C@]13CC(=O)[C@@H](CC[C@H]12)C3`, in experiment [3], the inhibition stood at 19.6%.

As for `C=C1[C@H]2C[C@H](O)[C@H]3[C@]4(C)CCC[C@@](C)(NC(=O)N5CCCC5)[C@H]4CC[C@]3(C2)[C@@H]1O`, the inhibition in experiment [3] is 9.21%.

`C=C1C[C@@]23CC[C@@H]4[C@](C)(CF)CCC[C@@]4(C)[C@@H]2CC[C@H]1C3`: the inhibition in experiment [3] stood at 37.7%.

Consider `C=C1[C@H]2C[C@H](O)[C@H]3[C@]4(C)CCC[C@@](C)(NC(=O)Nc5ccccc5)[C@H]4CC[C@]3(C2)[C@@H]1O`, for which the figures for the IC50 in experiment [1], in experiment [2] and in experiment [4] were over 1 µM, over 1000 µM and 0.0094 µM, respectively. For the same molecule, in the experiment listed under Homo sapiens, the Ratio IC50 was over 10600. In addition, in experiment [3], the inhibition worked out at 24.4%.

For `C[C@H]1[C@H]2C[C@H](O)[C@H]3[C@]4(C)CCC[C@@](C)(C(=O)O)[C@H]4CC[C@]3(C2)[C@@H]1O`, the inhibition in experiment [3] is 11.6%.

With `C=C1[C@@H](O)[C@@]23CC[C@H]4[C@@](C)(CCC[C@@]4(C)C(=O)O)[C@@H]2C=C[C@H]1C3`, in experiment [3], the inhibition came out at 19.6%.

In the case of `C=C1C[C@@]23CC[C@H]4[C@@](C)(CCC[C@@]4(C)NC(=O)Nc4ccc(F)cc4)[C@@H]2CC[C@H]1C3`, the IC50 in experiment [1] was over 1 µM; in experiment [2] it was over 100 µM; in experiment [4], 0.331 µM. Besides, the Ratio IC50 in the experiment filed under Homo sapiens is over 302. The inhibition in experiment [3] was 25.9%.

As for `C=C1[C@H]2C[C@H](O)[C@H]3[C@]4(C)CCC[C@@](C)(NC(=O)N(C)OC)[C@H]4CC[C@]3(C2)[C@@H]1O`, the inhibition in experiment [3] is 16.1%.

In the case of `C=C1[C@H]2C[C@H](OC(=S)SC)[C@H]3[C@]4(C)CCC[C@@](C)(C(=O)O)[C@H]4CC[C@]3(C2)[C@@H]1O`, the IC50 in experiment [1] is over 1 µM; in experiment [2] it was over 100 µM; in experiment [4] it was 0.771 µM. For the same molecule, the Ratio IC50 in the experiment filed under Homo sapiens is over 130. In experiment [3], the inhibition turned out to be 11.1%.

Regarding `C=C1[C@H]2C[C@H](O)[C@H]3[C@]4(C)CCC[C@@](C)(NC(=O)Nc5nccs5)[C@H]4CC[C@]3(C2)[C@@H]1O`, in experiment [3], the inhibition is 5.39%.

For `CC1(C)[C@@H](O)CC[C@]2(C)[C@H]3C(=O)C=C4[C@@H]5C[C@@](C)(C(=O)O)CC[C@]5(C)CC[C@@]4(C)[C@]3(C)CC[C@@H]12`, in experiment [3], the inhibition came to 96.7%.

Consider `C=C1[C@H]2C[C@H](O)[C@H]3[C@]4(C)CCC[C@@](C)(N=C=O)[C@H]4CC[C@]3(C2)[C@@H]1O`, for which, in experiment [3], the inhibition turned out to be 16.8%.

In the case of `C=C1[C@H]2C[C@H](O)[C@H]3[C@]4(C)CCC[C@@](C)(C(=O)OC)[C@H]4CC[C@]3(C2)[C@@H]1O`, the inhibition in experiment [3] amounted to 25.1%.

For `C=C1[C@H]2C[C@H](OC(=O)c3ccc(N(C)C)cc3)[C@H]3[C@]4(C)CCC[C@@](C)(C(=O)O)[C@H]4CC[C@]3(C2)[C@@H]1O`, the inhibition in experiment [3] was determined as 34%.

`C=C1[C@H]2C[C@H](O)[C@H]3[C@]4(C)CCC[C@@](C)(NC(=O)Nc5ccc(C(F)(F)F)cc5)[C@H]4CC[C@]3(C2)[C@@H]1O`: the inhibition in experiment [3] was determined as 3.69%.

Take `C=C1[C@H]2C[C@H](OC(=O)Nc3nccs3)[C@H]3[C@]4(C)CCC[C@@](C)(C(=O)O)[C@H]4CC[C@]3(C2)[C@@H]1O`: the inhibition in experiment [3] is 11.6%.

For the molecule `C=C1[C@H]2C[C@H](OC(=O)c3ccc(Br)cc3)[C@H]3[C@]4(C)CCC[C@@](C)(C(=O)O)[C@H]4CC[C@]3(C2)[C@@H]1O`, the inhibition in experiment [3] worked out at 32.7%.

For the molecule `C=C1C[C@@]23CC[C@H]4[C@@](C)(CCC[C@@]4(C)NC(=O)NC45CC6CC(CC(C6)C4)C5)[C@@H]2CC[C@H]1C3`, the IC50 was over 1 µM in experiment [1], over 100 µM in experiment [2] and 0.407 µM in experiment [4]. In the experiment filed under Homo sapiens, the Ratio IC50 was over 246. The inhibition in experiment [3] turned out to be 18.2%.

For `C=C1[C@H]2C[C@H](O)[C@H]3[C@]4(C)CCC[C@@](C)(NC(=O)NC5CCCCC5)[C@H]4CC[C@]3(C2)[C@@H]1O`, the IC50 in experiment [1] was over 1 µM; in experiment [2], over 100 µM; in experiment [4] it was 0.165 µM. Also, the Ratio IC50 in the experiment listed under Homo sapiens is over 605. Besides, the inhibition in experiment [3] was found to be 16.3%.

`C=C1C[C@@]23CC[C@H]4[C@@](C)(CCC[C@@]4(C)N=C=O)[C@@H]2CC[C@H]1C3`: the inhibition in experiment [3] was determined as 55.5%.

As for `C=C1[C@H]2C[C@H](O)[C@H]3[C@]4(C)CCC[C@@](C)(NC(=O)NC(C)(C)C)[C@H]4CC[C@]3(C2)[C@@H]1O`, in experiment [3], the inhibition was 11.3%.

`C=C1C(=O)[C@@]23CC[C@H]4[C@@](C)(CCC[C@@]4(C)C(=O)O)[C@@H]2[C@@H](O)C[C@H]1C3`: in experiment [3], the inhibition was 25.3%.

For the molecule `C[C@@]12CCC[C@@](C)(C(=O)O)[C@H]1CC[C@@]13C[C@H](C[C@H](O)[C@@H]21)[C@]1(CO1)[C@H]3O`, the inhibition in experiment [3] stood at 16.8%.

Turning to `C=C1[C@H]2C[C@H](O)[C@H]3[C@]4(C)CCC[C@@](C)(NC(=O)N5CCOCC5)[C@H]4CC[C@]3(C2)[C@@H]1O`, the inhibition in experiment [3] was found to be 21.4%.

As to `C=C1[C@H]2C[C@H](O)[C@H]3[C@]4(C)CCC[C@@](C)(C(=O)O)[C@H]4CC[C@]3(C2)[C@@H]1O`, the inhibition in experiment [3] is 16.5%.

Regarding `C=C1[C@H]2C[C@H](O)[C@H]3[C@]4(C)CCC[C@@](C)(NC(=O)Nc5cccc6ccccc56)[C@H]4CC[C@]3(C2)[C@@H]1O`, the IC50 in experiment [1] was over 1 µM; in experiment [2], 1.6 µM; in experiment [4], 0.266 µM. Further, the Ratio IC50 in the experiment listed under Homo sapiens worked out at 6.2. Also, in experiment [3], the inhibition amounted to 52.2%.

In the case of `C=C1[C@H]2C[C@H](OC(C)=O)[C@H]3[C@]4(C)CCC[C@@](C)(C(=O)O)[C@H]4CC[C@]3(C2)[C@@H]1O`, the IC50 in experiment [1] is over 1 µM; in experiment [2] it was 229 µM; in experiment [4], 0.116 µM. Also, the Ratio IC50 in the experiment filed under Homo sapiens came out at 1970. Further, in experiment [3], the inhibition was determined as 12.4%.

`C=C1[C@H]2C[C@H](O)[C@H]3[C@]4(C)CCC[C@@](C)(NC(=O)N5CCNCC5)[C@H]4CC[C@]3(C2)[C@@H]1O`: the inhibition in experiment [3] is 12.7%.

As to `C=C1[C@H]2C[C@H](O)[C@H]3[C@]4(C)CCC[C@@](C)(NC(=O)Nc5ccc(F)cc5)[C@H]4CC[C@]3(C2)[C@@H]1O`, the results for the IC50 in experiment [1], in experiment [2] and in experiment [4] were over 1 µM, over 100 µM and 0.249 µM, respectively. Also, the Ratio IC50 in the experiment filed under Homo sapiens was over 402. Moreover, in experiment [3], the inhibition was found to be 7.92%.

In the case of `C=C1[C@H]2C[C@H](OC(=O)c3ccccc3)[C@H]3[C@]4(C)CCC[C@@](C)(C(=O)O)[C@H]4CC[C@]3(C2)[C@@H]1O`, the inhibition in experiment [3] was 21.3%.

The values are drawn from ChEMBL document CHEMBL2401669, “Discovery and structure-activity relationships of ent-Kaurene diterpenoids as potent and selective 11β-HSD1 inhibitors: potential impact in diabetes” (Eur J Med Chem, 2013).
